Series [1] is described as follows: Displacement of 3-[3H] 1-(azetidin-1-yl)-2-[6-(4-fluoro-3-methyl-phenyl)pyrrolo[3,2-b]pyridin-1-yl]ethanone from GluN1a/GluN2B receptor in rat cortex membranes measured after 2 hrs by liquid scintillation counting method. In kind it is cell membranes. The method, boiled down:
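Rat adult cortex was homogenized in 50 mM Tris pH 7.4, and membranes were washed by centrifugation. Membranes were incubated with the [3H] pyrrolopyridine tracer and test compound for 2 h at room temperature with shaking. Non-specific binding was defined with 10 µM CP-101,606. Bound tracer was separated by filtration on PEI-soaked GF/B filters and counted by liquid scintillation. Ki was obtained from a competition fit using tracer Kd; three independent runs in duplicate.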

Series [2] in a line: Volume of distribution at steady state in Sprague-Dawley rat at 0.5 mg/kg, iv or 2.5 mg/kg, po using 1:1 PEG-400/water formulation by LC-MS/MS analysis. In kind it is ADME, organism-based. Particulars: in vivo. The procedure, abridged:
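Rat PK at 0.5 mg/kg i.v. and 2.5 mg/kg p.o., vehicle 1:1 PEG400/water. n=3, values given as mean ± SD.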

Series [3] can be described thus: Half life in Sprague-Dawley rat at 0.5 mg/kg, iv or 2.5 mg/kg, po using 1:1 PEG-400/water formulation by LC-MS/MS analysis. The series is classed as ADME, organism-based. The note with it: in vivo. The procedure, abridged:
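Rats dosed 0.5 mg/kg i.v. and 2.5 mg/kg p.o., n=3 ± SD. Default vehicle is 20% HP-β-CD; one PK set used 1:1 PEG400/water and another 30% SBE-β-CD.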

Series [4] is described as follows: Cmax in Sprague-Dawley rat at 0.5 mg/kg, iv or 2.5 mg/kg, po using 1:1 PEG-400/water formulation by LC-MS/MS analysis. On the set-up: dose 2.5 mg/kg. The note with it: in vivo. The series is classed as ADME, organism-based. The method, boiled down:
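Rat IV/PO PK at 0.5 mg/kg IV and 2.5 mg/kg PO, dosed in 1:1 PEG400/water, n=3.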

In series [5] the target is Cytochrome P450 3A4 (Homo sapiens, UniProt P08684). Kind of series: Inhibition of CYP3A4 in human liver microsomes using midazolam as substrate measured after 15 mins by LC-MS/MS analysis. In kind it is ADME. The method, boiled down:
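Human liver microsomes incubated with isoform-specific probe substrates and the test compound at concentrations up to 20 µM. IC50 derived from inhibition of metabolite formation; mean of two independent experiments, with known specific inhibitors as positive controls.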
(Liver microsomes are vesicles of endoplasmic reticulum, rich in cytochrome P450 enzymes.)

Series [6] can be described thus: Cmax in dog at 0.5 mg/kg, po by LC-MS/MS analysis. In kind it is ADME, organism-based, Canis lupus familiaris. More on the design: route oral, dose 0.5 mg/kg. Particulars: in vivo.
A short description of series [7]: AUC (infinity) in mouse at 0.5 mg/kg, iv by LC-MS/MS analysis. The series is classed as ADME, organism-based. On the set-up: time infinity, route intravenous, dose 0.5 mg/kg. Particulars: in vivo.
A short description of series [8]: Volume of distribution at steady state in Sprague-Dawley rat at 0.5 mg/kg, iv by LC-MS/MS analysis. The series is classed as ADME, organism-based. The note with it: in vivo, read-out: Vdss. The procedure, abridged:
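Rat PK at 0.5 mg/kg i.v. and 2.5 mg/kg p.o., vehicle 20% HP-β-CD. n=3, values given as mean ± SD.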

Series [9] is described as follows: Half life in monkey at 0.1 mg/kg, iv by LC-MS/MS analysis. In kind it is ADME, organism-based, Macaca mulatta. Particulars: rhesus monkey, in vivo.
The nature of series [10]: AUC (infinity) in mouse at 2.5 mg/kg, po by LC-MS/MS analysis. In kind it is ADME, organism-based. On the set-up: route oral, time infinity, dose 2.5 mg/kg. The note with it: in vivo.
Series [11] in a line: Cmax in Sprague-Dawley rat at 250 mg/kg, po administered via gavage after 24 hrs using HPMC formulation by LC-MS/MS analysis. The series is classed as ADME, organism-based. On the set-up: route oral, time 24 hrs, dose 250 mg/kg. Particulars: in vivo. The procedure, abridged:
(§1)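 Single oral gavage dose to male Sprague Dawley rats, 3 per dose level. Vehicles were a standard suspension in 5% HPMC (125, 250, 500 or 1000 mg/kg) or a nanosuspension (API:polymer 4:1), with stock diluted in vehicle on the day of dosing (100, 250 or 500 mg/kg). Blood was sampled at time points from 0.5 to 24 h.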

A short description of series [12]: Cmax in Sprague-Dawley rat at 500 mg/kg, po administered via gavage after 24 hrs using HPMC formulation by LC-MS/MS analysis. In kind it is ADME, organism-based. More on the design: route oral, time 24 hrs, dose 500 mg/kg. Particulars: in vivo. The method, boiled down: as §1
Series [13] in a line: Tmax in Sprague-Dawley rat at 1000 mg/kg, po administered via gavage after 24 hrs using HPMC formulation by LC-MS/MS analysis. In kind it is ADME, organism-based. Particulars: in vivo. The procedure, abridged:
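Single oral gavage of a 5% HPMC suspension at 125, 250, 500 or 1000 mg/kg to male Sprague Dawley rats, 3 per group. Plasma was sampled at 6 time points from 0.5 to 24 h.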

Series [14] is described as follows: AUC (0 to 24 hrs) in Sprague-Dawley rat at 500 mg/kg, po administered via gavage after 24 hrs using HPMC formulation by LC-MS/MS analysis. The series is classed as ADME, organism-based. More on the design: route oral, dose 500 mg/kg, time <=24. The note with it: in vivo. The procedure, abridged:
as §1

Series [15] can be described thus: Cmax in Sprague-Dawley rat at 500 mg/kg, po administered via gavage after 24 hrs using nanosuspension formulation by LC-MS/MS analysis. The series is classed as ADME, organism-based. More on the design: route oral, time 24 hrs, dose 500 mg/kg. The note with it: in vivo. The method, boiled down: as §1
Series [16] in a line: Tmax in Sprague-Dawley rat at 100 mg/kg, po administered via gavage after 24 hrs using nanosuspension formulation by LC-MS/MS analysis. The series is classed as ADME, organism-based. The note with it: in vivo. The method, boiled down:
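Single oral gavage of a nanosuspension (API:polymer 4:1), diluted with vehicle on the dosing day, at 100, 250 or 500 mg/kg to male Sprague Dawley rats, 3 per dose. Plasma was sampled from 0.5 to 24 h.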

Series [17] is described as follows: AUC (0 to 24 hrs) in Sprague-Dawley rat at 500 mg/kg/day, po administered as nanosuspension measured for 14 days measured post last dose by LC-MS/MS analysis. The series is classed as ADME, organism-based. More on the design: route oral, dose 500 mg/kg/day, time 14 day. Particulars: in vivo. The method, boiled down: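 Repeated daily oral dosing of the nanosuspension to rats for 14 days, up to 500 mg/kg/day.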

Series [18] addresses T1, Nuclear receptor subfamily 1 group I member 2 (Homo sapiens, UniProt O75469).
T1 sequence (O75469 whole entry): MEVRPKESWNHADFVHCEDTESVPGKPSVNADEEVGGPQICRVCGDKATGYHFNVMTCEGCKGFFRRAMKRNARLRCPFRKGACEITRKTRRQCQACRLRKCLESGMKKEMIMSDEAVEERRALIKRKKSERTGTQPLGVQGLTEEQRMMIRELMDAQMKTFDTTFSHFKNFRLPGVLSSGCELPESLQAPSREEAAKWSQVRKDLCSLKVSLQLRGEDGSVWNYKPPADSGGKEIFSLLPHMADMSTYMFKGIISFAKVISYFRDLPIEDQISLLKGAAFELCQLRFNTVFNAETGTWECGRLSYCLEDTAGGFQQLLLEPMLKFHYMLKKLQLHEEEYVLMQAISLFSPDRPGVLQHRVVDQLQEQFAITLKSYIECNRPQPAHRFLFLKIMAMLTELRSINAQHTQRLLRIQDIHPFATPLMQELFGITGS
The experiment in a line: Activation of human PXR expressed in human DPX2 cells assessed as induction of CYP3A by luciferase reporter gene assay relative to control. In kind it is ADME, cell-based. The method, boiled down:
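Luciferase reporter lines were used. DPX2 is HepG2 carrying human PXR plus a CYP3A4 promoter-luciferase construct. 1A2-DRE carries human AhR plus a CYP1A2 promoter with 3 DRE copies. Luminescence was read with ONE-Glo. Activation was expressed relative to rifampicin (PXR) or omeprazole (AhR).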

Series [19] can be described thus: Solubility of compound in FASSIF at pH 6.8 measured after 3 days. In kind it is physicochemical. Particulars: time 3 day. The method, boiled down:
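Solubility in aqueous buffer at pH 2 and pH 7, and in simulated gastric and intestinal fluids.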

Series [20] is described as follows: Protein binding in rat plasma assessed as unbound fraction at 0.5 uM after 6 hrs by equilibrium dialysis method. The series is classed as ADME, cell-free. (In equilibrium dialysis only unbound substance equilibrates across the membrane.)

Converted amounts (≈) assume the structure as drawn.

Cytochrome P450 3A4, sequence (P08684 whole entry, canonical isoform): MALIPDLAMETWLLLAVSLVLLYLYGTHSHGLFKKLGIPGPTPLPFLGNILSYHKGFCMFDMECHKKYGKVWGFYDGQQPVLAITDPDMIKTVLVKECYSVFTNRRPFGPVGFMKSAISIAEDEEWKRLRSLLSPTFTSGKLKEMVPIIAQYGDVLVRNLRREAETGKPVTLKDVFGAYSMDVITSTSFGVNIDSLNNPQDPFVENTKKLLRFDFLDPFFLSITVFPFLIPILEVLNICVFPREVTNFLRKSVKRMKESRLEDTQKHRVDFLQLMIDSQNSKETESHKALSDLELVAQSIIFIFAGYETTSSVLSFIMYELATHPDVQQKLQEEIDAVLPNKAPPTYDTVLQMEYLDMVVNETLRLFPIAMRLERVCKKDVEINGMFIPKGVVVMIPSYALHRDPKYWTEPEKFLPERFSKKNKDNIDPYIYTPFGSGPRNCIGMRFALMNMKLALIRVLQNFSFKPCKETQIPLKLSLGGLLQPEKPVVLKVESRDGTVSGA

As a reminder, the Ki is the equilibrium dissociation constant of an inhibitor or competing ligand from its target. The half-life is the time in which the quantity being followed falls by half. The term Cmax denotes the highest concentration seen after dosing. As a reminder, the IC50 is the concentration needed to halve the response being measured. What is called AUC(0-inf) is the area under the concentration-time curve extrapolated to infinity. One may read the Tmax as the time from dosing to the highest level. As usually defined, the AUC(0-t) is exposure summed from dosing to a finite time, without extrapolation to infinity. The AUC is the area under the concentration-time curve, a measure of exposure. Usually solubility stands for the concentration that dissolves in the medium under given conditions. What is called fraction unbound is free concentration divided by total concentration. In series [1], `Cn1c(=O)n(CC(=O)N2CCC2)c2cc(-c3ccc(C(F)(F)F)s3)cnc21` showed a Ki of 16 nM. Moreover, the Vdss in series [2] was 1.9 L/kg. For the same molecule, the half-life in series [3] is 0.8 h; in [9] it was 1.1 h. The Cmax in [4] came out at 479 ng/mL; in [6] it was 351 ng/mL; in [11], 5480 ng/mL; in series [12], 6140 ng/mL; in series [15], 18300 ng/mL. Moreover, the IC50 in series [5] was over 50000 nM. In addition, the AUC(0-inf) in series [7] worked out at 156 ng·h/mL; in [10], 539 ng·h/mL. Further, in [8], the Vd amounted to 1.9 L/kg. In addition, the Tmax in series [13] was found to be 2.3 h; in series [16], 2.7 h. The molecule further gave an AUC(0-t) in series [14] of 22500 ng·h/mL. Further, in [17], the AUC at 336 h was 222000 ng·h/mL. For the same molecule, the Activity in series [18] is on record as under 20%. The same molecule returned a solubility at 72 h in series [19] of 8.4 µM (≈ 3.33 µg/mL). Also, the fraction unbound at 6 h, 0.5 µM in [20] was 0.053.

For the origin of these results see ChEMBL document CHEMBL4725355, “Design, Synthesis, and Preclinical Evaluation of 3-Methyl-6-(5-thiophenyl)-1,3-dihydro-imidazo[4,5-b]pyridin-2-ones as Selective GluN2B Negative Allosteric Modulators for the Treatment of Mood Disorders” (J Med Chem, 2020).
